Measured values reported in ChEMBL document CHEMBL3044834, “Novel protoporphyrinogen oxidase inhibitors: 3H-pyrazolo[3,4-d][1,2,3]triazin-4-one derivatives” (J Agric Food Chem, 2008).

system: Digitaria sanguinalis; test: Herbicidal activity against Digitaria sanguinalis (hairy crabgrass) assessed as inhibition of fresh weed plant weight at 1500 g/ha using pre-emergence treatment protocol; assay type: functional

SMILES	inhibition at 1500 g/ha [%]
C=CCOc1cc(-n2nnc3c(cnn3CC=C)c2=O)c(F)cc1Cl	10.5
C=CCN1C(=O)COc2cc(F)c(-n3nnc4c(cnn4CCC)c3=O)cc21	90.7

system: Amaranthus retroflexus; test: Herbicidal activity against Amaranthus retroflexus assessed as inhibition of fresh weed plant weight at 1500 g/ha using post-emergence treatment protocol; assay type: functional
Procedure, shortened: (§1)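 Test compounds made up as emulsions by dissolving in 100 µL N,N-dimethylformamide, then adding a little Tween 20 and water. For post-emergence, weed seedlings at one leaf and one stem were sprayed at the same rates as the pre-emergence test. Fresh weight was recorded 15 days after treatment and expressed as percent inhibition versus controls. All treatments were run in triplicate.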

SMILES	inhibition at 1500 g/ha [%]
C=CCOc1cc(-n2nnc3c(cnn3CC=C)c2=O)c(F)cc1Cl	100
C=CCN1C(=O)COc2cc(F)c(-n3nnc4c(cnn4CCC)c3=O)cc21	100

system: Amaranthus retroflexus; test: Herbicidal activity against Amaranthus retroflexus assessed as inhibition of fresh weed plant weight at 1500 g/ha using pre-emergence treatment protocol; assay type: functional

SMILES	inhibition at 1500 g/ha [%]
C=CCOc1cc(-n2nnc3c(cnn3CC=C)c2=O)c(F)cc1Cl	60.1
C=CCN1C(=O)COc2cc(F)c(-n3nnc4c(cnn4CCC)c3=O)cc21	100

system: Brassica rapa subsp. oleifera; test: Herbicidal activity against Brassica rapa subsp. oleifera assessed as inhibition of fresh weed plant weight at 187.5 g/ha using post-emergence treatment protocol; assay type: functional; procedure, shortened: as §1

SMILES	inhibition at 187.5 g/ha [%]
C=CCOc1cc(-n2nnc3c(cnn3CC=C)c2=O)c(F)cc1Cl	0
C=CCN1C(=O)COc2cc(F)c(-n3nnc4c(cnn4CCC)c3=O)cc21	12.6

system: Brassica rapa subsp. oleifera; test: Herbicidal activity against Brassica rapa subsp. oleifera assessed as inhibition of fresh weed plant weight at 375 g/ha using post-emergence treatment protocol; assay type: functional; procedure, shortened: as §1

SMILES	inhibition at 375 g/ha [%]
C=CCOc1cc(-n2nnc3c(cnn3CC=C)c2=O)c(F)cc1Cl	0
C=CCN1C(=O)COc2cc(F)c(-n3nnc4c(cnn4CCC)c3=O)cc21	45.1

system: Brassica rapa subsp. oleifera; test: Herbicidal activity against Brassica rapa subsp. oleifera assessed as inhibition of fresh weed plant weight at 750 g/ha using post-emergence treatment protocol; assay type: functional; procedure, shortened: as §1

SMILES	inhibition at 750 g/ha [%]
C=CCOc1cc(-n2nnc3c(cnn3CC=C)c2=O)c(F)cc1Cl	2.9
C=CCN1C(=O)COc2cc(F)c(-n3nnc4c(cnn4CCC)c3=O)cc21	78.9

system: Brassica rapa subsp. oleifera; test: Herbicidal activity against Brassica rapa subsp. oleifera assessed as inhibition of fresh weed plant weight at 187.5 g/ha using pre-emergence treatment protocol; assay type: functional

SMILES	inhibition at 187.5 g/ha [%]
C=CCOc1cc(-n2nnc3c(cnn3CC=C)c2=O)c(F)cc1Cl	9
C=CCN1C(=O)COc2cc(F)c(-n3nnc4c(cnn4CCC)c3=O)cc21	26.9

system: Brassica rapa subsp. oleifera; test: Herbicidal activity against Brassica rapa subsp. oleifera assessed as inhibition of fresh weed plant weight at 375 g/ha using pre-emergence treatment protocol; assay type: functional

SMILES	inhibition at 375 g/ha [%]
C=CCOc1cc(-n2nnc3c(cnn3CC=C)c2=O)c(F)cc1Cl	11.9
C=CCN1C(=O)COc2cc(F)c(-n3nnc4c(cnn4CCC)c3=O)cc21	82.8

system: Brassica rapa subsp. oleifera; test: Herbicidal activity against Brassica rapa subsp. oleifera assessed as inhibition of fresh weed plant weight at 750 g/ha using pre-emergence treatment protocol; assay type: functional

SMILES	inhibition at 750 g/ha [%]
C=CCOc1cc(-n2nnc3c(cnn3CC=C)c2=O)c(F)cc1Cl	16.4
C=CCN1C(=O)COc2cc(F)c(-n3nnc4c(cnn4CCC)c3=O)cc21	100

system: Digitaria sanguinalis; test: Herbicidal activity against Digitaria sanguinalis (hairy crabgrass) assessed as inhibition of fresh weed plant weight at 1500 g/ha using post-emergence treatment protocol; assay type: functional; procedure, shortened: as §1

SMILES	inhibition at 1500 g/ha [%]
C=CCOc1cc(-n2nnc3c(cnn3CC=C)c2=O)c(F)cc1Cl	23.1
C=CCN1C(=O)COc2cc(F)c(-n3nnc4c(cnn4CCC)c3=O)cc21	52.8

system: Brassica rapa subsp. oleifera; test: Herbicidal activity against Brassica rapa subsp. oleifera assessed as inhibition of fresh weed plant weight at 1500 g/ha using post-emergence treatment protocol; assay type: functional; procedure, shortened: as §1

SMILES	inhibition at 1500 g/ha [%]
C=CCOc1cc(-n2nnc3c(cnn3CC=C)c2=O)c(F)cc1Cl	10.3
C=CCN1C(=O)COc2cc(F)c(-n3nnc4c(cnn4CCC)c3=O)cc21	97.5

system: Brassica rapa subsp. oleifera; test: Herbicidal activity against Brassica rapa subsp. oleifera assessed as inhibition of fresh weed plant weight at 1500 g/ha using pre-emergence treatment protocol; assay type: functional

SMILES	inhibition at 1500 g/ha [%]
C=CCOc1cc(-n2nnc3c(cnn3CC=C)c2=O)c(F)cc1Cl	30.5
C=CCN1C(=O)COc2cc(F)c(-n3nnc4c(cnn4CCC)c3=O)cc21	100

system: Echinochloa crus-galli; test: Herbicidal activity against Echinochloa crus-galli (barnyard grass) assessed as inhibition of fresh weed plant weight at 750 g/ha using pre-emergence treatment protocol; assay type: functional

SMILES	inhibition at 750 g/ha [%]
C=CCOc1cc(-n2nnc3c(cnn3CC=C)c2=O)c(F)cc1Cl	16.9
C=CCN1C(=O)COc2cc(F)c(-n3nnc4c(cnn4CCC)c3=O)cc21	62.8

system: Amaranthus retroflexus; test: Herbicidal activity against Amaranthus retroflexus assessed as inhibition of fresh weed plant weight at 750 g/ha using pre-emergence treatment protocol; assay type: functional; procedure, shortened: as §1

SMILES	inhibition at 750 g/ha [%]
C=CCOc1cc(-n2nnc3c(cnn3CC=C)c2=O)c(F)cc1Cl	34.4
C=CCN1C(=O)COc2cc(F)c(-n3nnc4c(cnn4CCC)c3=O)cc21	100

system: Amaranthus retroflexus; test: Herbicidal activity against Amaranthus retroflexus assessed as inhibition of fresh weed plant weight at 375 g/ha using pre-emergence treatment protocol; assay type: functional

SMILES	inhibition at 375 g/ha [%]
C=CCOc1cc(-n2nnc3c(cnn3CC=C)c2=O)c(F)cc1Cl	27.9
C=CCN1C(=O)COc2cc(F)c(-n3nnc4c(cnn4CCC)c3=O)cc21	77

system: Digitaria sanguinalis; test: Herbicidal activity against Digitaria sanguinalis (hairy crabgrass) assessed as inhibition of fresh weed plant weight at 187.5 g/ha using pre-emergence treatment protocol; assay type: functional

SMILES	inhibition at 187.5 g/ha [%]
C=CCOc1cc(-n2nnc3c(cnn3CC=C)c2=O)c(F)cc1Cl	0
C=CCN1C(=O)COc2cc(F)c(-n3nnc4c(cnn4CCC)c3=O)cc21	37

system: Amaranthus retroflexus; test: Herbicidal activity against Amaranthus retroflexus assessed as inhibition of fresh weed plant weight at 187.5 g/ha using post-emergence treatment protocol; assay type: functional; procedure, shortened: as §1

SMILES	inhibition at 187.5 g/ha [%]
C=CCOc1cc(-n2nnc3c(cnn3CC=C)c2=O)c(F)cc1Cl	12.2
C=CCN1C(=O)COc2cc(F)c(-n3nnc4c(cnn4CCC)c3=O)cc21	48.8

system: Digitaria sanguinalis; test: Herbicidal activity against Digitaria sanguinalis (hairy crabgrass) assessed as inhibition of fresh weed plant weight at 750 g/ha using post-emergence treatment protocol; assay type: functional; procedure, shortened: as §1

SMILES	inhibition at 750 g/ha [%]
C=CCOc1cc(-n2nnc3c(cnn3CC=C)c2=O)c(F)cc1Cl	11.1
C=CCN1C(=O)COc2cc(F)c(-n3nnc4c(cnn4CCC)c3=O)cc21	33.3

system: Amaranthus retroflexus; test: Herbicidal activity against Amaranthus retroflexus assessed as inhibition of fresh weed plant weight at 187.5 g/ha using pre-emergence treatment protocol; assay type: functional

SMILES	inhibition at 187.5 g/ha [%]
C=CCOc1cc(-n2nnc3c(cnn3CC=C)c2=O)c(F)cc1Cl	1.6
C=CCN1C(=O)COc2cc(F)c(-n3nnc4c(cnn4CCC)c3=O)cc21	67.2

system: Amaranthus retroflexus; test: Herbicidal activity against Amaranthus retroflexus assessed as inhibition of fresh weed plant weight at 750 g/ha using post-emergence treatment protocol; assay type: functional; procedure, shortened: as §1

SMILES	inhibition at 750 g/ha [%]
C=CCOc1cc(-n2nnc3c(cnn3CC=C)c2=O)c(F)cc1Cl	100
C=CCN1C(=O)COc2cc(F)c(-n3nnc4c(cnn4CCC)c3=O)cc21	100

system: Amaranthus retroflexus; test: Herbicidal activity against Amaranthus retroflexus assessed as inhibition of fresh weed plant weight at 375 g/ha using post-emergence treatment protocol; assay type: functional; procedure, shortened: as §1

SMILES	inhibition at 375 g/ha [%]
C=CCOc1cc(-n2nnc3c(cnn3CC=C)c2=O)c(F)cc1Cl	85.4
C=CCN1C(=O)COc2cc(F)c(-n3nnc4c(cnn4CCC)c3=O)cc21	100

system: Echinochloa crus-galli; test: Herbicidal activity against Echinochloa crus-galli (barnyard grass) assessed as inhibition of fresh weed plant weight at 750 g/ha using post-emergence treatment protocol; assay type: functional; procedure, shortened: as §1

SMILES	inhibition at 750 g/ha [%]
C=CCOc1cc(-n2nnc3c(cnn3CC=C)c2=O)c(F)cc1Cl	22
C=CCN1C(=O)COc2cc(F)c(-n3nnc4c(cnn4CCC)c3=O)cc21	7.3

system: Echinochloa crus-galli; test: Herbicidal activity against Echinochloa crus-galli (barnyard grass) assessed as inhibition of fresh weed plant weight at 375 g/ha using post-emergence treatment protocol; assay type: functional; procedure, shortened: as §1

SMILES	inhibition at 375 g/ha [%]
C=CCOc1cc(-n2nnc3c(cnn3CC=C)c2=O)c(F)cc1Cl	18
C=CCN1C(=O)COc2cc(F)c(-n3nnc4c(cnn4CCC)c3=O)cc21	2.3

system: Echinochloa crus-galli; test: Herbicidal activity against Echinochloa crus-galli (barnyard grass) assessed as inhibition of fresh weed plant weight at 187.5 g/ha using post-emergence treatment protocol; assay type: functional; procedure, shortened: as §1

SMILES	inhibition at 187.5 g/ha [%]
C=CCOc1cc(-n2nnc3c(cnn3CC=C)c2=O)c(F)cc1Cl	2.4
C=CCN1C(=O)COc2cc(F)c(-n3nnc4c(cnn4CCC)c3=O)cc21	1.5

system: Digitaria sanguinalis; test: Herbicidal activity against Digitaria sanguinalis (hairy crabgrass) assessed as inhibition of fresh weed plant weight at 750 g/ha using pre-emergence treatment protocol; assay type: functional

SMILES	inhibition at 750 g/ha [%]
C=CCOc1cc(-n2nnc3c(cnn3CC=C)c2=O)c(F)cc1Cl	4.3
C=CCN1C(=O)COc2cc(F)c(-n3nnc4c(cnn4CCC)c3=O)cc21	71.7

system: Digitaria sanguinalis; test: Herbicidal activity against Digitaria sanguinalis (hairy crabgrass) assessed as inhibition of fresh weed plant weight at 375 g/ha using pre-emergence treatment protocol; assay type: functional

SMILES	inhibition at 375 g/ha [%]
C=CCOc1cc(-n2nnc3c(cnn3CC=C)c2=O)c(F)cc1Cl	0
C=CCN1C(=O)COc2cc(F)c(-n3nnc4c(cnn4CCC)c3=O)cc21	67.4

system: Digitaria sanguinalis; test: Herbicidal activity against Digitaria sanguinalis (hairy crabgrass) assessed as inhibition of fresh weed plant weight at 375 g/ha using post-emergence treatment protocol; assay type: functional; procedure, shortened: as §1

SMILES	inhibition at 375 g/ha [%]
C=CCOc1cc(-n2nnc3c(cnn3CC=C)c2=O)c(F)cc1Cl	0
C=CCN1C(=O)COc2cc(F)c(-n3nnc4c(cnn4CCC)c3=O)cc21	25

system: Digitaria sanguinalis; test: Herbicidal activity against Digitaria sanguinalis (hairy crabgrass) assessed as inhibition of fresh weed plant weight at 187.5 g/ha using post-emergence treatment protocol; assay type: functional; procedure, shortened: as §1

SMILES	inhibition at 187.5 g/ha [%]
C=CCOc1cc(-n2nnc3c(cnn3CC=C)c2=O)c(F)cc1Cl	0
C=CCN1C(=O)COc2cc(F)c(-n3nnc4c(cnn4CCC)c3=O)cc21	8.3

system: Echinochloa crus-galli; test: Herbicidal activity against Echinochloa crus-galli (barnyard grass) assessed as inhibition of fresh weed plant weight at 375 g/ha using pre-emergence treatment protocol; assay type: functional; procedure, shortened: as §1

SMILES	inhibition at 375 g/ha [%]
C=CCOc1cc(-n2nnc3c(cnn3CC=C)c2=O)c(F)cc1Cl	10
C=CCN1C(=O)COc2cc(F)c(-n3nnc4c(cnn4CCC)c3=O)cc21	55

system: Echinochloa crus-galli; test: Herbicidal activity against Echinochloa crus-galli (barnyard grass) assessed as inhibition of fresh weed plant weight at 187.5 g/ha using pre-emergence treatment protocol; assay type: functional; procedure, shortened: as §1

SMILES	inhibition at 187.5 g/ha [%]
C=CCOc1cc(-n2nnc3c(cnn3CC=C)c2=O)c(F)cc1Cl	6.5
C=CCN1C(=O)COc2cc(F)c(-n3nnc4c(cnn4CCC)c3=O)cc21	42.9

system: Echinochloa crus-galli; test: Herbicidal activity against Echinochloa crus-galli (barnyard grass) assessed as inhibition of fresh weed plant weight at 1500 g/ha using pre-emergence treatment protocol; assay type: functional

SMILES	inhibition at 1500 g/ha [%]
C=CCOc1cc(-n2nnc3c(cnn3CC=C)c2=O)c(F)cc1Cl	30.1
C=CCN1C(=O)COc2cc(F)c(-n3nnc4c(cnn4CCC)c3=O)cc21	86.4

system: Echinochloa crus-galli; test: Herbicidal activity against Echinochloa crus-galli (barnyard grass) assessed as inhibition of fresh weed plant weight at 1500 g/ha using post-emergence treatment protocol; assay type: functional; procedure, shortened: as §1

SMILES	inhibition at 1500 g/ha [%]
C=CCOc1cc(-n2nnc3c(cnn3CC=C)c2=O)c(F)cc1Cl	32.3
C=CCN1C(=O)COc2cc(F)c(-n3nnc4c(cnn4CCC)c3=O)cc21	20.1
